Published values from different studies.
Lines come from different studies, so protocols differ.
Target: D(1A) dopamine receptor (DRD1, Homo sapiens, UniProt P21728)

Structure (SMILES)	read-out	method	concentration	endpoint	result
COCc1c(-c2cc3cc(C)cc(OC)c3s2)c2c(N)ncnn2c1CN1CCNC(=O)C1	ligand displacement	radioligand	10 µM	inhibition	10%
CCN(CC)CCCC[C@H](NC(=O)[C@H](CC(C)C)NC(=O)[C@H](C)NC(=O)[C@H](Cc1ccccc1)NC(=O)c1ccc(C(C)(C)C)cc1)C(=O)N[C@@H](CO)C(=O)OC	ligand displacement	radioligand	10 µM	inhibition	4%
Clc1ccc2c(C3CCN(CCc4c[nH]c5ccccc45)CC3)c[nH]c2c1	ligand displacement	radioligand	10 µM	inhibition	100%
CC(Cc1ccccc1)NCCn1cnc2c1c(=O)n(C)c(=O)n2C (stereo not drawn)	ligand displacement	radioligand	10 µM	inhibition	8%
c1ccc(C(NCCNC(c2ccccc2)c2ccccc2)c2ccccc2)cc1	cell-free assay	–	10 µM	inhibition	24%
Cc1c(N2CCNCC2)nc2ccc(Br)cc2c1C(=O)NC[C@H](CCC(=O)O)c1ccccc1Cl	ligand displacement	–	10 µM	inhibition	31.6%
CC(C)N1CCC[C@H]1CNC(=O)c1cn(C2CCCC2)c(=O)c2c1c1ccccc1n2C	ligand displacement	radioligand	10 µM	inhibition	5%
Cn1cncc1[C@@](O)(COc1ccc(C#N)cc1-c1ccc(OC(F)(F)F)cc1)c1ccc(C#N)cc1	ligand displacement	–	10 µM	inhibition	19%
Nc1ncc(-c2nc(N3CCOCC3)nc(N3CCOCC3)n2)c(C(F)F)n1	cell-free assay	radioligand	10 µM	remaining signal	90.9%
COc1ccc(S(=O)(=O)N2CCCCC2)cc1C	ligand displacement	radioligand	10 µM	inhibition	< 30%
C[C@H](C(=O)N[C@H]1COc2ccccc2[C@@H]1S(C)(=O)=O)c1ccc(F)cc1	cell-free assay	–	10 µM	inhibition	-6%
CN(CCN1CCC(OC(=O)Nc2ccccc2-c2ccccc2)CC1)C(=O)c1ccc(CN2CCC(C(N)=O)CC2)cc1	ligand displacement	radioligand	1 µM	inhibition	1%
